Tests used:
Type in all cases: biochemical
[1] = target: single ATPase motor domain of chicken Myosin Va (Gallus gallus, UniProt Q02440); assay: enzyme-coupled steady-state actin-activated ATPase assay, single-headed myosin V
[2] = test system: CHK1; assay: in vitro kinase assay CHK1; settings: at 100 μM
[3] = test system: PLK1; assay: in vitro kinase assay PLK1; settings: at 100 μM
[4] = test system: Abl kinase; assay: in vitro kinase assay Abl kinase; settings: at 100 μM
[5] = test system: p42 MAP kinase; assay: in vitro kinase assay p42 MAP kinase; settings: at 100 μM
[6] = test system: Casein kinase II; assay: in vitro kinase assay Casein kinase II; settings: at 100 μM
[7] = test system: Aurora kinase; assay: in vitro kinase assay Aurora kinase; settings: at 100 μM
[8] = test system: skeletal muscle myosin II; assay: in vitro ATPase assay myosin II
[9] = test system: myosin VI; assay: in vitro ATPase assay myosin VI; settings: at 50 μM
[10] = target: actomyosin V-ADP (Gallus gallus, UniProt Q02440); assay: MANT-ADP release from actomyosin V
How it was run: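 Transient-kinetic measurement of MANT-ADP release from a preformed actomyosin V–ADP complex, using the fluorescent nucleotide analog. Release amplitudes are normalized and plotted against test compound concentration. Affinity comes from the best fit of that concentration dependence of the amplitudes.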

[11] = test system: myosin V; assay: single MANT-ATP turnover measurements, myosin V without actin; settings: absence of actin; data not shown

| SMILES | mode of inhibition (effect on kcat and apparent KM for actin) ([1]; 12 μM MyoVin-1, various concentrations of actin) | increase in KI in presence of 0.1% triton X ([1]; 0.1% triton X in assay buffer vs without) | Ki ([1]; single-headed myosin V, steady-state actin-activated ATP hydrolysis) | inhibition of kinase [2] | inhibition of kinase [3] | inhibition of kinase [4] | inhibition of kinase [5] | inhibition of kinase [6] | inhibition of kinase [7] | inhibition of ATPase activity ([8]; at 50 μM) | inhibition of ATPase activity [9] | effect on ADP release ([10]; actomyosin V-ADP prepared by mixing with ATP) | effect on ADP release ([10]; actomyosin-ADP prepared by equilibrating actomyosin and ADP, data not shown) | effect on ATP binding and rate-limiting Pi release [11] | inhibition of ATPase activity ([8]; positive control, concentration not given) |
| --- | --- | --- | --- | --- | --- | --- | --- | --- | --- | --- | --- | --- | --- | --- | --- |
| O=C(O)c1cccc(SCc2cccc(Nc3ncc4c(-c5ccc(N6CCOCC6)cc5)[nH]nc4n3)c2)c1 [Compound 8] | uncompetitive inhibition | ~ 1.25 fold | ~6 µM | 5–10% | 5–10% | 5–10% | 5–10% | 5–10% | 5–10% | not observed any measurable inhibition | not observed any measurable inhibition | lowers the amplitude, but not the rate constant of ADP release | unaffected | unaffected |  |
| Cc1ccc2c(c1)C(=O)C1(O)CCN(c3ccccc3)C1=N2 (stereo not drawn) [blebbistatin, reference compound] |  |  |  |  |  |  |  |  |  |  |  |  |  |  | significantly inhibited |
